From ChEMBL document CHEMBL3352639, “Synthesis and biological evaluation of thienopyrimidine derivatives as GPR119 agonists” (Bioorg Med Chem Lett, 2014)
Activity calls are given as the source filed them. The rule behind the calls is not given here.

Legend:
[1] = target: T1, Glucose-dependent insulinotropic receptor (Homo sapiens, UniProt Q8TDV5); test: Agonist activity at human GPR119 expressed in CHO-K1 cells after 24 hrs by CRE-luciferase assay; format: functional, cell-based
T1 sequence (Q8TDV5 whole entry): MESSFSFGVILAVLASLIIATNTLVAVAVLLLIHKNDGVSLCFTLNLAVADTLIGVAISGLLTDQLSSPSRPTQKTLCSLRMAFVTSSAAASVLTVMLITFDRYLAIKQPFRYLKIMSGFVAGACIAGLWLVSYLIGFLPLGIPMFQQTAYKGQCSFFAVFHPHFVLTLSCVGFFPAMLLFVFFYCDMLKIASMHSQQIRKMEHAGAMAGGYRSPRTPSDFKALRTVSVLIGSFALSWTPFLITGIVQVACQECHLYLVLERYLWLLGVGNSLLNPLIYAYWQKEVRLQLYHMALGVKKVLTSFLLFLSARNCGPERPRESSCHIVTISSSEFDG

[2] = target: T2, Glucose-dependent insulinotropic receptor (Homo sapiens) (UniProt Q8TDV5); test: Activation of human GPR119 expressed in CHO-K1 cells at 1 uM after 24 hrs by CRE-luciferase assay relative to GSK1292263; format: functional, cell-based
T2 sequence (whole entry): T1 sequence (Q8TDV5 whole entry)

Cytochrome P450 2C9 [3] = target: T3, Cytochrome P450 2C9 (Homo sapiens, UniProt P11712); test: Inhibition of CYP2C9 (unknown origin); format: ADME
T3 sequence (P11712 whole entry): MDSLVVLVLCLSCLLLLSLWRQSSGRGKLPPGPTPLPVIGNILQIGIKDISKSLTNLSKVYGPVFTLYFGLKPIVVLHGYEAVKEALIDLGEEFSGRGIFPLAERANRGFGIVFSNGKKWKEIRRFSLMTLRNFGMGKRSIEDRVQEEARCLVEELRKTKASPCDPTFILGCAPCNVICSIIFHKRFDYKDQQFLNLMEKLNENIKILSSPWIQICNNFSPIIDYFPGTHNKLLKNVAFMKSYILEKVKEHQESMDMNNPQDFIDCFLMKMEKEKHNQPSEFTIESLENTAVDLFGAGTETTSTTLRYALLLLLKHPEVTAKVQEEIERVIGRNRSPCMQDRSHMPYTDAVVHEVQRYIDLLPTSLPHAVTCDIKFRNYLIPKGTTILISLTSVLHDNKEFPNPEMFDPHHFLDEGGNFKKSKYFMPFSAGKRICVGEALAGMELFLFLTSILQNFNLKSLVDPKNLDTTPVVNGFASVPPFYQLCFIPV

Beta-TC6 = test: Increase in glucose-stimulated insulin release in mouse BetaTC6 cells after 1 hr by ELISA; format: functional, cell-based
Method in brief: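 GSIS was measured in the TC-6 pancreatic beta-cell line exposed to compound over 10 nM to 100 nM, with insulin secretion read under glucose stimulation.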

Cytochrome P450 2B6 [4] = target: T4, Cytochrome P450 2B6 (Homo sapiens, UniProt P20813); test: Induction of CYP2B6 (unknown origin); format: ADME
T4 sequence (P20813 whole entry): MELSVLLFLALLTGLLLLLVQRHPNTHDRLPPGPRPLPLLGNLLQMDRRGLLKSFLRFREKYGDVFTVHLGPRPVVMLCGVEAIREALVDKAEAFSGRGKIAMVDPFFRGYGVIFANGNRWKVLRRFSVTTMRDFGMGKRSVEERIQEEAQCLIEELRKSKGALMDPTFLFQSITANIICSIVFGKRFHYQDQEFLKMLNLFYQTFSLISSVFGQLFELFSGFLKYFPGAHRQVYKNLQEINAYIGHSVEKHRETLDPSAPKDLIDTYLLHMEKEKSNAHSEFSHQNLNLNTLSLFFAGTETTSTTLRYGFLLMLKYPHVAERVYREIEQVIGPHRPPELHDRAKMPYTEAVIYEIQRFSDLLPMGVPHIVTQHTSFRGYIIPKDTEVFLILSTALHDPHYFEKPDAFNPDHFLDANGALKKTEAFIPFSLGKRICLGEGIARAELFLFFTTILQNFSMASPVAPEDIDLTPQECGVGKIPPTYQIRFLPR

Cytochrome P450 1A2 [5] = target: T5, Cytochrome P450 1A2 (Homo sapiens, UniProt P05177); test: Inhibition of CYP1A2 (unknown origin); format: ADME
T5 sequence (P05177 whole entry): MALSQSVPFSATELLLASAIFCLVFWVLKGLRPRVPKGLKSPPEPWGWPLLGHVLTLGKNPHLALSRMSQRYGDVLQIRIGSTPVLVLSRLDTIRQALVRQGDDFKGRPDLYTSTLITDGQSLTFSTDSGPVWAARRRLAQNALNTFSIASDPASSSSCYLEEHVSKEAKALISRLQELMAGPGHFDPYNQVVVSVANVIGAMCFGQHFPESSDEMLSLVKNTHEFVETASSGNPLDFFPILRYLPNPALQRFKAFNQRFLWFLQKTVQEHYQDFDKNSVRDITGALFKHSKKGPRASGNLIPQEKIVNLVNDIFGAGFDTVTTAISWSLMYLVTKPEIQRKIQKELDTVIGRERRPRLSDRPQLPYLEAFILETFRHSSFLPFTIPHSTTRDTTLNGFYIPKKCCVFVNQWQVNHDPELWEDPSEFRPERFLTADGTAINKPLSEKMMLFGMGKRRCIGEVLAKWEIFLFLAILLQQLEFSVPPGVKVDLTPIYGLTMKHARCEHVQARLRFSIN

Cytochrome P450 2D6 = Cytochrome P450 2D6 (Homo sapiens, UniProt P10635); test: Inhibition of CYP2D6 (unknown origin); format: ADME
Chain of Cytochrome P450 2D6 (P10635 whole entry): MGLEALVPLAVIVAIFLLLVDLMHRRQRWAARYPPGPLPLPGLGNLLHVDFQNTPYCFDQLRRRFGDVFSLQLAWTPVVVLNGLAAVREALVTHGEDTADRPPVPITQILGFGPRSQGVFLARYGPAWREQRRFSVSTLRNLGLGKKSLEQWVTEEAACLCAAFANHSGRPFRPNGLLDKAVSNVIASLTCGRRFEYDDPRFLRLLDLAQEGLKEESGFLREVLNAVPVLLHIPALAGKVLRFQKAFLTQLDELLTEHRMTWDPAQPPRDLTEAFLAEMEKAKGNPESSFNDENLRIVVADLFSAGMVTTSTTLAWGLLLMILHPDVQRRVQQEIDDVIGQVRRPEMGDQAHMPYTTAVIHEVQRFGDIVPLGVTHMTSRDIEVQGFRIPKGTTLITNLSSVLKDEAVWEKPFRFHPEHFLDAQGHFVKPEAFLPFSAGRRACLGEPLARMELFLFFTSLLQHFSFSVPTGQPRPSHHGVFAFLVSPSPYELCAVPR

[6] = Cytotoxicity against chinese hamster CHOK1 cells; format: cell-based; details: Cricetulus griseus, CHO-K1
Cytochrome P450 2A6 = target: T6, Cytochrome P450 2A6 (Homo sapiens, UniProt P11509); test: Inhibition of CYP2A6 (unknown origin); format: ADME
T6 sequence (P11509 whole entry): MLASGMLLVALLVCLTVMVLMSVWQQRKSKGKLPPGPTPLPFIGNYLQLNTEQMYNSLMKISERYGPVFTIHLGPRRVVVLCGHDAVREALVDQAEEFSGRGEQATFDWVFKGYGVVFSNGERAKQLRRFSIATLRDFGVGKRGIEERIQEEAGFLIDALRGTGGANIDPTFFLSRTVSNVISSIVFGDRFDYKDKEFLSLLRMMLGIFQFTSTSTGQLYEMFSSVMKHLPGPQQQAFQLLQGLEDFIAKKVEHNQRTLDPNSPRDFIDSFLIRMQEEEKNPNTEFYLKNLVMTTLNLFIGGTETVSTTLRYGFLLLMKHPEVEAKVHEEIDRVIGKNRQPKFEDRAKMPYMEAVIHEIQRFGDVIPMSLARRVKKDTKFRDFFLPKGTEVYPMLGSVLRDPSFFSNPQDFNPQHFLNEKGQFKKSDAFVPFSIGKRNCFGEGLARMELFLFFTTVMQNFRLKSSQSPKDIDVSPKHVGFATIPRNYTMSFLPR

hERG (KCNH2) = hERG (KCNH2) (Homo sapiens, UniProt Q12809); test: Inhibition of human ERG at 10 uM
Chain of hERG (KCNH2) (Q12809 whole entry): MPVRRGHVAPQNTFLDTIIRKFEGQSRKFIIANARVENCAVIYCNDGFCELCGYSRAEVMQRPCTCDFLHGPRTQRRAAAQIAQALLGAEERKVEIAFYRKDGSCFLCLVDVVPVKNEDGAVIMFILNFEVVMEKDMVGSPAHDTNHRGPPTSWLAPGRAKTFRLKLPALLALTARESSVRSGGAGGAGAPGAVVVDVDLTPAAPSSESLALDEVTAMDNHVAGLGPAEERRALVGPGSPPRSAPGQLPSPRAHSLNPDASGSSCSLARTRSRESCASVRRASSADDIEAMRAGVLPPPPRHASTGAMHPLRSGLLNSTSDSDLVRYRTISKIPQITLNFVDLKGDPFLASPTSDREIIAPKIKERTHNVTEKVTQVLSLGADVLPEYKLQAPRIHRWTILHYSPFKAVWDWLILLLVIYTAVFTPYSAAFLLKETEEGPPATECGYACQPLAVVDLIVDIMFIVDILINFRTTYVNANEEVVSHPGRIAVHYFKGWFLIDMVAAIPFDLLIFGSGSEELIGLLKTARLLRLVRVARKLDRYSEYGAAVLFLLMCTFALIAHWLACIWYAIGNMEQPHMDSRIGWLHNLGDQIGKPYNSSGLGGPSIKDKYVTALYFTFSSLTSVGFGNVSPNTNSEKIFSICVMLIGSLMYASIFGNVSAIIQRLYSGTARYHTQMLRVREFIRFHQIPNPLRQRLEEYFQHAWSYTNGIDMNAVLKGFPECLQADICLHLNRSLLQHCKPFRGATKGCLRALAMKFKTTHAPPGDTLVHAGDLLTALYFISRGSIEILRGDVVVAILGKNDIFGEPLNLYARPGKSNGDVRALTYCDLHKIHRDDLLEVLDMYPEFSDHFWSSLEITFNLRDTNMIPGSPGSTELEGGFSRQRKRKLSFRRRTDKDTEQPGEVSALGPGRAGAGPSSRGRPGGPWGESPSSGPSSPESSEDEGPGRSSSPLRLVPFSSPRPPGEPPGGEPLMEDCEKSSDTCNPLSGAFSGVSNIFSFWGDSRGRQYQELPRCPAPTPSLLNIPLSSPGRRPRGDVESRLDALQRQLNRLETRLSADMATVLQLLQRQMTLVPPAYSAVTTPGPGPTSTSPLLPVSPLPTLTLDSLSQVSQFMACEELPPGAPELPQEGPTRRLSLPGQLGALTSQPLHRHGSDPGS
Method in brief: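 hERG liability was assessed in a binding-assay format, reported as percent inhibition with the compound at 10 μM.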

[7] = Metabolic stability in human liver microsomes assessed as compound remaining at 1 uM after 30 mins by LC/MS/MS analysis; format: ADME; details: read-out: Stability
Mus musculus = test: Antidiabetic activity in C57BL/6 mouse assessed as reduction in plasma glucose AUC at 15 mg/kg by OGTT; format: functional, organism-based; set-up: dose 15 mg/kg
Method in brief: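 OGTT in normal mice, n = 7 per group. Plasma glucose was followed over the test, and efficacy was taken as the AUC of glucose concentration. Data are given as means ± SEM.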

Cytochrome P450 3A4 [8] = target: T7, Cytochrome P450 3A4 (Homo sapiens, UniProt P08684); test: Induction of CYP3A4 (unknown origin); format: ADME
T7 sequence (P08684 whole entry): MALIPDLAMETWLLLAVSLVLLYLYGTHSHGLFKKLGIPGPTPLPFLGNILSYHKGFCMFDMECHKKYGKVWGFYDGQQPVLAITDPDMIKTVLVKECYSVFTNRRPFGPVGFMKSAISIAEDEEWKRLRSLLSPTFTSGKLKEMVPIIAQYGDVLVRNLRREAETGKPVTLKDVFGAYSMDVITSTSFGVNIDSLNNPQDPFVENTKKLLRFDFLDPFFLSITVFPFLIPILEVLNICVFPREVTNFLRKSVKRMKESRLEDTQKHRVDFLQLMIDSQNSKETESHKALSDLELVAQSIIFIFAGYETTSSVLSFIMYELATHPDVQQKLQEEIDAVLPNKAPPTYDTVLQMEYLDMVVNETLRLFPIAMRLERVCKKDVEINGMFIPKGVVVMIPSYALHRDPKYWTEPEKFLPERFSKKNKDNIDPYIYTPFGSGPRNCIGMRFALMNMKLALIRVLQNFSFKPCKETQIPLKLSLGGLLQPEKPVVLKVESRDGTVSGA

Cytochrome P450 2C9 [9] = target: T3, Cytochrome P450 2C9; test: Induction of CYP2C9 (unknown origin); format: ADME
[10] = Metabolic stability in rat liver microsomes assessed as compound remaining at 1 uM after 30 mins by LC/MS/MS analysis; format: ADME; details: read-out: Stability
Cytochrome P450 3A4 [11] = target: T7, Cytochrome P450 3A4; test: Inhibition of CYP3A4 (unknown origin); format: ADME
L929 = test: Cytotoxicity against mouse L929 cells; format: cell-based
Cytochrome P450 1A2 [12] = target: T5, Cytochrome P450 1A2; test: Induction of CYP1A2 (unknown origin); format: ADME
Cytochrome P450 2B6 [13] = target: T4, Cytochrome P450 2B6; test: Inhibition of CYP2B6 (unknown origin); format: ADME
Cytochrome P450 2E1 = Cytochrome P450 2E1 (Homo sapiens, UniProt P05181); test: Induction of CYP2E1 (unknown origin); format: ADME
Chain of Cytochrome P450 2E1 (P05181 whole entry): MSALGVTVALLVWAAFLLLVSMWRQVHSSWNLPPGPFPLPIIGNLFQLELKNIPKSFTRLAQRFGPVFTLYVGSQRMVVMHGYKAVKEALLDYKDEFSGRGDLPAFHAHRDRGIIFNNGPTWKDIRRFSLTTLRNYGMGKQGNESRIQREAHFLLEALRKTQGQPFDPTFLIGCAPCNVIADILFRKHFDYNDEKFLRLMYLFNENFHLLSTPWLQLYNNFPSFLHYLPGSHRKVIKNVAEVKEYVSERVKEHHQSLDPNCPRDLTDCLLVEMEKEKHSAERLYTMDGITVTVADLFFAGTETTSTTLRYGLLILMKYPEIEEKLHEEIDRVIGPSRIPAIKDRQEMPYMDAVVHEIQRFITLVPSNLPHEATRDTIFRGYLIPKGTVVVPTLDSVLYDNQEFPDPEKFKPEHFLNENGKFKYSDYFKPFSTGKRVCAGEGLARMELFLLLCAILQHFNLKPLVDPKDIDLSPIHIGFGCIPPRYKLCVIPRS

HFL1 = test: Cytotoxicity against human HFL1 cells; format: cell-based
[14] = Cytotoxicity against mouse NIH/3T3 cells; format: cell-based; details: NIH3T3
Cytochrome P450 2C19 = Cytochrome P450 2C19 (Homo sapiens, UniProt P33261); test: Inhibition of CYP2C19 (unknown origin); format: ADME
Chain of Cytochrome P450 2C19 (P33261 whole entry): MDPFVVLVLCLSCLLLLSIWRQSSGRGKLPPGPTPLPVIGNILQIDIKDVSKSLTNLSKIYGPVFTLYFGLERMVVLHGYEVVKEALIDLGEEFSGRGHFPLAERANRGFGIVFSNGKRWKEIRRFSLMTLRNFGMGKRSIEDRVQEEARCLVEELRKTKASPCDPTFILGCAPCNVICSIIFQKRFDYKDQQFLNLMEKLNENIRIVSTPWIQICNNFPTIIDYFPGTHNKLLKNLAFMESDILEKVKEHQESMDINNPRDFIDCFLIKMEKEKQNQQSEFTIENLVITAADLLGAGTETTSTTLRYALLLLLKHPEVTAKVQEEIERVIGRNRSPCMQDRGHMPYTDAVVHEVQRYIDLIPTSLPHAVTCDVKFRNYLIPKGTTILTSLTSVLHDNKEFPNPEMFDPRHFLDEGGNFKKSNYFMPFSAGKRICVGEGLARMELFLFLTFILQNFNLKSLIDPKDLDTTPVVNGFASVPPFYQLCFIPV

In the case of `CC(C)S(=O)(=O)N1CCC(N(C)c2ncnc3cc(-c4ccc(S(C)(=O)=O)cc4)sc23)CC1`, the EC50 [1] is reported as 1.2 µM and the Activity [2] is reported as 70%.

Compound `CN(c1ncnc2cc(-c3ccc(S(C)(=O)=O)cc3F)sc12)C1CCN(C(=O)C2CC2)CC1` has an Activity [2] of 65%.

For `CC(C)OC(=O)N1CCC(N(C)c2ncnc3cc(-c4ccc(S(C)(=O)=O)cc4)sc23)CC1`, the EC50 [1] was 0.082 µM and the Activity [2] was 67%.

In the case of `CN(c1ncnc2cc(-c3ccc(S(C)(=O)=O)cc3)sc12)C1CCN(C(=O)C2CC2)CC1`, the EC50 [1] is reported as 0.173 µM and the Activity [2] is reported as 72%.

Compound `CC(C)(C)OC(=O)N1CCC(Oc2ncnc3cc(-c4ccc(S(C)(=O)=O)cc4)sc23)CC1` has an EC50 [1] of 0.1 µM and an Activity [2] of 64%.

For `CN(c1ncnc2cc(-c3ccc(S(C)(=O)=O)cc3F)sc12)C1CCN(C(=O)OC(C)(C)C)CC1`, the IC50 (Cytochrome P450 2C9 [3]) was 76.8 µM, the Activity (Beta-TC6) was “Dose-dependent effect” and the Activity (Cytochrome P450 2B6 [4]) was “Not Active”. The “inhibition (INH)” value (Cytochrome P450 1A2 [5]) was “Not Active”, the “inhibition (INH)” value (Cytochrome P450 2D6) was “Not Active” and the IC50 [6] was 53.4 µM. The “inhibition (INH)” value (Cytochrome P450 2A6) was “Not Active”, the inhibition at 10 µM (hERG (KCNH2)) was 13% and the remaining at 0.5 h, 1 µM [7] was over 95%. The Activity (Mus musculus) was “Active”, the Activity (Cytochrome P450 3A4 [8]) was “Not Active” and the Activity (Cytochrome P450 2C9 [9]) was “Not Active”. For the same compound, the EC50 [1] was 0.003 µM, the remaining at 0.5 h, 1 µM [10] was over 95% and the “inhibition (INH)” value (Cytochrome P450 3A4 [11]) was “Not Active”. The IC50 (L929) was 65.8 µM, the Activity (Cytochrome P450 1A2 [12]) was “Not Active” and the “inhibition (INH)” value (Cytochrome P450 2B6 [13]) was “Not Active”. For the same compound, the Activity [2] was 94%, the Activity (Cytochrome P450 2E1) was “Not Active” and the IC50 (HFL1) was over 100 µM. The IC50 [14] was 49.8 µM and the “inhibition (INH)” value (Cytochrome P450 2C19) was “Not Active”.

`CCc1cnc(N2CCC(Nc3ncnc4cc(-c5ccc(S(C)(=O)=O)cc5)sc34)CC2)nc1` showed an Activity [2] of 49%.

Compound `CC(C)NC(=O)N1CCC(N(C)c2ncnc3cc(-c4ccc(S(C)(=O)=O)cc4)sc23)CC1` has an Activity [2] of 49%.

Work on `CCN(c1ncnc2cc(-c3ccc(S(C)(=O)=O)cc3F)sc12)C1CCN(C(=O)OC(C)(C)C)CC1` yielded an Activity [2] of 45%.

`CN(c1ncnc2cc(-c3ccc(S(C)(=O)=O)cc3F)sc12)C1CCN(C(=O)OC2(C)CC2)CC1` gave an EC50 [1] of 0.026 µM and an Activity [2] of 105%.

Work on `CCc1cnc(N2CCC(Oc3ncnc4cc(-c5ccc(S(C)(=O)=O)cc5)sc34)CC2)nc1` yielded an EC50 [1] of 0.24 µM and an Activity [2] of 75%.
